Assay outcomes as filed in PubChem BioAssay.
M4 PAM – CHRM4 positive allosteric modulation; P08173; CHO-K1 hM4/Gqi5, Fluo-8 calcium fluorescence, ACh EC20; 0% = ACh EC20, 100% = maximal ACh; activation, % at 3 µM; 0.4% of 360,000 active; AID 624126;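 active = activation above its plate's cutoff, the mean activation of sample wells plus 3 SD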
Target sequence (P08173 whole entry, looked up): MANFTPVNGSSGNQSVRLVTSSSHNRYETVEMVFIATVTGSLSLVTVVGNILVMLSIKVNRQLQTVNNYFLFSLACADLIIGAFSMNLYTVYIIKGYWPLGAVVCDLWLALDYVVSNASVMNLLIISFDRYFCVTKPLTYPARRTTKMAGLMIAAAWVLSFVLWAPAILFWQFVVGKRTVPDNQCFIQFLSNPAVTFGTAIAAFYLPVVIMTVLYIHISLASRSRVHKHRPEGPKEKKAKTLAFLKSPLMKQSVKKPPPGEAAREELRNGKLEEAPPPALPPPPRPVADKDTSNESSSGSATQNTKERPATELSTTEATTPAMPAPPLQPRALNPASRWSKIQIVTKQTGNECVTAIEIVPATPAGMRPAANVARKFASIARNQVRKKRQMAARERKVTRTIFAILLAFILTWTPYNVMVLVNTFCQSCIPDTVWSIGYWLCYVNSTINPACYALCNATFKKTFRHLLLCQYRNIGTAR
M4 antag – blocks acetylcholine activation of human M4 receptor. CHO-hM4 cells, ACh EC80, Fluo-8 calcium fluorescence. P08173. inhibition, % at 3 µM. 0.73% of 360,000 active. AID 624125;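 active = inhibition above its plate's cutoff, the mean inhibition of sample wells plus 3 SD, cut at about 27% in these data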;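 also: 0% = acetylcholine EC80 with DMSO and 100% = DMSO without agonist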
CHRM5 antagonist – antagonists of human muscarinic M5 receptor (CHRM5) | CHO-hM5 cells, Fluo-8 calcium fluorescence, ACh EC80 | 0.59% of 360,000 active | AID 624040 | inhibition, % at 3 µM | P08912;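 active = inhibition above a per-plate cutoff, the mean of that plate's test compounds plus 3 SD, cut at about 27% in these data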;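 also: 0% = acetylcholine EC80 with DMSO and 100% = DMSO without agonist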
CHRM5 PAM – CHRM5 positive allosteric modulation; CHO-K1 hM5, Fluo-8 calcium, ACh EC20 PAM; 0% = ACh EC20, 100% = ACh EC100; activation, % at 3 µM; 0.3% of 360,000 active;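 active = activation above the run cutoff, the mean activation of all test compounds plus 3 SD, cut at about 18% in these data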
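Test system: CHO-K1 hM5 cells / Doses: single-point, 3 µM nominal / Times: Post-acetylcholine fluorescence recording 140 s / Technique: Fluo-8 calcium fluorescence / Measure: Max/basal fluorescence ratio as % of EC20–EC100 ACh window / Benchmarks: low control EC20 acetylcholine (0%), high control EC100 acetylcholine (100%) / Replicates: one well per compound, no replicates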
CHRM4 agonist – agonists of human muscarinic M4 receptor (CHRM4); P08173; CHO-K1 hM4/Gqi5, Fluo-8 calcium fluorescence; vehicle 0%, full acetylcholine response 100%; activation, % at 3 µM; 0.14% of 360,000 active;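 active = activation above the run mean over all test wells plus 3 SD, cut at about 32% in these data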;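 also: peak over basal fluorescence ratio per well then scaled between controls; 0% = DMSO wells and 100% = acetylcholine at EC100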
M5 ag – CHRM5 agonism in calcium assay | AID 624037 | activation, % at 3 µM | 0.19% of 360,000 active | CHO-K1 hM5 cells, Fluo-8 calcium fluorescence; 0% DMSO wells, 100% maximal acetylcholine response;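 active = activation above the run's mean over test compounds plus 3 SD, cut at about 23% in these data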;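 also: signal is peak over basal fluorescence ratio across the kinetic read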
* hit, by the source's call. Rows were chosen to be rich in hits. Some 1.8% of all compounds tested hit in one or more screens of this group.

Results for CCc1nnc(NC(=O)CCN2C(=O)/C(=C/c3cc(OC)c(OC)c(OC)c3)SC2=S)s1 ?
M4 PAM: 15.0*; M4 antag: -27.9; CHRM5 antagonist: -10.8; CHRM5 PAM: 4.5; CHRM4 agonist: 1.6; M5 ag: -3.0

Results for O=C(/C=C/c1ccc(S(=O)(=O)NCc2ccco2)cc1)NCc1cccc(Cl)c1 ?
M4 PAM: -7.6; M4 antag: 4.3; CHRM5 antagonist: 32.4*; CHRM5 PAM: -18.5; CHRM4 agonist: 4.0; M5 ag: -9.3

What do the screens show for `C[C@H](CO)N1C[C@H](C)[C@@H](CN(C)S(=O)(=O)c2cn(C)cn2)Oc2cc(Br)ccc2S1(=O)=O`?
M4 PAM: 7.5; M4 antag: -9.0; CHRM5 antagonist: -5.7; CHRM5 PAM: 8.1; CHRM4 agonist: 0.7; M5 ag: 0.0

How did C=CCNC(=O)c1c(O)c2cccc3c2n(c1=O)CCC3 do in these assays?
M4 PAM: 15.7*; M4 antag: 21.6; CHRM5 antagonist: 25.2; CHRM5 PAM: 42.9*; CHRM4 agonist: 5.7; M5 ag: 5.7

How did c1ccc(-n2nnnc2Oc2ccc(-c3nnco3)cc2)cc1 do in these assays?
M4 PAM: -2.2; M4 antag: 8.9; CHRM5 antagonist: 79.0*; CHRM5 PAM: -24.7; CHRM4 agonist: 0.6; M5 ag: 83.8*

How did Cc1cccc(NC(=O)CN2C(=O)NC3(CCCC3)C2=O)n1 do in these assays?
M4 PAM: 4.2; M4 antag: -5.5; CHRM5 antagonist: 2.1; CHRM5 PAM: 1.2; CHRM4 agonist: 0.4; M5 ag: 1.2

How did O=C(NNC(=O)c1cc(-c2cccnc2)nc2ccccc12)Nc1ccc(Cl)cc1 do in these assays?
M4 PAM: -25.2; M4 antag: 30.1*; CHRM5 antagonist: 37.8*; CHRM5 PAM: -34.0; CHRM4 agonist: 22.4; M5 ag: 6.0

What do the screens show for `CCN(CC)CCNC(=O)Cn1nc(-c2ccccc2)c2ccccc2c1=O`?
M4 PAM: -2.5; M4 antag: -0.7; CHRM5 antagonist: 7.9; CHRM5 PAM: -4.2; CHRM4 agonist: -0.3; M5 ag: -10.0

How did COC(=O)c1cc2c(ccn2-c2ccc(F)cc2)n1CC(C)C do in these assays?
M4 PAM: 16.6*; M4 antag: -15.9; CHRM5 antagonist: -5.7; CHRM5 PAM: 18.9*; CHRM4 agonist: 1.9; M5 ag: 10.9

How did Cc1ccccc1NC(=O)CC1SC(=NC2CCCCC2)NC1=O (centres undefined) do in these assays?
M4 PAM: 3.5; M4 antag: -0.9; CHRM5 antagonist: -5.0; CHRM5 PAM: -2.4; CHRM4 agonist: 1.0; M5 ag: -2.7

How did COc1ccc(CN(C)C(=O)Cc2ccc(S(=O)(=O)N3CCOCC3)s2)cc1OC do in these assays?
M4 PAM: 12.5; M4 antag: -6.3; CHRM5 antagonist: 9.6; CHRM5 PAM: -7.4; CHRM4 agonist: 1.1; M5 ag: 1.0

What do the screens show for `CCN1CCN(c2ncnc3scc(-c4ccc(C)c(C)c4)c23)CC1`?
M4 PAM: -16.2; M4 antag: 26.6*; CHRM5 antagonist: 45.9*; CHRM5 PAM: -18.5; CHRM4 agonist: 1.1; M5 ag: -7.9

What do the screens show for `COc1ccc(NC2=NCCC(=O)N2Cc2cccs2)cc1`?
M4 PAM: -0.9; M4 antag: 3.5; CHRM5 antagonist: 7.3; CHRM5 PAM: -2.7; CHRM4 agonist: 0.7; M5 ag: -1.4

How did COc1ccc(NC(=O)c2ccc3c(c2)OCO3)cc1Cl do in these assays?
M4 PAM: 4.6; M4 antag: -8.9; CHRM5 antagonist: -2.5; CHRM5 PAM: 28.9*; CHRM4 agonist: 4.3; M5 ag: 1.0

How did CCCC1CCc2[nH]nc(C(=O)NN)c2C1 (centres undefined) do in these assays?
M4 PAM: 3.3; M4 antag: 10.8; CHRM5 antagonist: -6.1; CHRM5 PAM: -1.8; CHRM4 agonist: 1.1; M5 ag: 2.5

Results for CCOc1ccc(CCNC(=O)CS(=O)Cc2nc(-c3ccc(OC)cc3)oc2C)cc1OCC (centres undefined) ?
M4 PAM: -3.5; M4 antag: -1.4; CHRM5 antagonist: -9.4; CHRM5 PAM: -0.4; CHRM4 agonist: 2.8; M5 ag: -2.0
